Results published in article PMC5508980 (Molecular nutrition & food research, 2017).

Legend:
recombinant HDAC1 = recombinant HDAC1 (Homo sapiens, UniProt Q13547); experiment: Recombinant HDAC activity assay; assay type: biochemical; settings: for remaining activity at 50 µM: 2 h, read-out: % HDAC activity, Class I HDACs, 1
recombinant HDAC3 = recombinant HDAC3 (Homo sapiens, UniProt O15379); experiment: Recombinant HDAC activity assay; assay type: biochemical; settings: for remaining activity at 50 µM: 2 h, read-out: % HDAC activity, Class I HDACs, 3
Chain of recombinant HDAC3 (O15379 whole entry): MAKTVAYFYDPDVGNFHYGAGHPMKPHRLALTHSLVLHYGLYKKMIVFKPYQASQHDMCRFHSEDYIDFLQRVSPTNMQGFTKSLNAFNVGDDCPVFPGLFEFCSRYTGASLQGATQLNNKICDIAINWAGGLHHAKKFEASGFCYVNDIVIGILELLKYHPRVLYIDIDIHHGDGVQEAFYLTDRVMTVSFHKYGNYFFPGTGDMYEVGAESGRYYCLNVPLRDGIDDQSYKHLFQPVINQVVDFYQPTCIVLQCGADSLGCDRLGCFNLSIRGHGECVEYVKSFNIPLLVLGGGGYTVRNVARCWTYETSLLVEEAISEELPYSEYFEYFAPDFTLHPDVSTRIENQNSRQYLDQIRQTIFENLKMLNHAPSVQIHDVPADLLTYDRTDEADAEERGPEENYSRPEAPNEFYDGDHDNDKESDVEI
Chain of recombinant HDAC3 (Q9Y618 395-489 partner limits assumed): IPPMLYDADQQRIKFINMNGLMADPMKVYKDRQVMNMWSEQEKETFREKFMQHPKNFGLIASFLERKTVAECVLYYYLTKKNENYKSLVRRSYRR

recombinant HDAC8 = target: T1, recombinant HDAC8 (Homo sapiens, UniProt Q9BY41); experiment: Recombinant HDAC activity assay; assay type: biochemical; settings: for remaining activity at 50 µM: 2 h, read-out: % HDAC activity, Class I HDACs, 8
T1 sequence (Q9BY41 1-377): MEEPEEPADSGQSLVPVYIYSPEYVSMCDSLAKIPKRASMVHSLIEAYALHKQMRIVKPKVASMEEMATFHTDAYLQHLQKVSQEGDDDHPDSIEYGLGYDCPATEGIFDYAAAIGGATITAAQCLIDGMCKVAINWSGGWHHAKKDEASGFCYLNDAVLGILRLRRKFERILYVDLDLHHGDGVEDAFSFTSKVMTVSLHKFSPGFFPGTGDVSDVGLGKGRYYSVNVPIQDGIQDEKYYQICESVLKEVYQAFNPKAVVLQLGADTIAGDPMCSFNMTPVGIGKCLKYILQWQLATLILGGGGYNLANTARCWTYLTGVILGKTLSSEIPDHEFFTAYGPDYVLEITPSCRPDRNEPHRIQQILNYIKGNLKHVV

recombinant HDAC4 = recombinant HDAC4 (Homo sapiens, UniProt P56524); experiment: Recombinant HDAC activity assay; assay type: biochemical; settings: 2 h, read-out: % HDAC activity, Class IIa HDACs, 4
Chain of recombinant HDAC4 (P56524 whole entry): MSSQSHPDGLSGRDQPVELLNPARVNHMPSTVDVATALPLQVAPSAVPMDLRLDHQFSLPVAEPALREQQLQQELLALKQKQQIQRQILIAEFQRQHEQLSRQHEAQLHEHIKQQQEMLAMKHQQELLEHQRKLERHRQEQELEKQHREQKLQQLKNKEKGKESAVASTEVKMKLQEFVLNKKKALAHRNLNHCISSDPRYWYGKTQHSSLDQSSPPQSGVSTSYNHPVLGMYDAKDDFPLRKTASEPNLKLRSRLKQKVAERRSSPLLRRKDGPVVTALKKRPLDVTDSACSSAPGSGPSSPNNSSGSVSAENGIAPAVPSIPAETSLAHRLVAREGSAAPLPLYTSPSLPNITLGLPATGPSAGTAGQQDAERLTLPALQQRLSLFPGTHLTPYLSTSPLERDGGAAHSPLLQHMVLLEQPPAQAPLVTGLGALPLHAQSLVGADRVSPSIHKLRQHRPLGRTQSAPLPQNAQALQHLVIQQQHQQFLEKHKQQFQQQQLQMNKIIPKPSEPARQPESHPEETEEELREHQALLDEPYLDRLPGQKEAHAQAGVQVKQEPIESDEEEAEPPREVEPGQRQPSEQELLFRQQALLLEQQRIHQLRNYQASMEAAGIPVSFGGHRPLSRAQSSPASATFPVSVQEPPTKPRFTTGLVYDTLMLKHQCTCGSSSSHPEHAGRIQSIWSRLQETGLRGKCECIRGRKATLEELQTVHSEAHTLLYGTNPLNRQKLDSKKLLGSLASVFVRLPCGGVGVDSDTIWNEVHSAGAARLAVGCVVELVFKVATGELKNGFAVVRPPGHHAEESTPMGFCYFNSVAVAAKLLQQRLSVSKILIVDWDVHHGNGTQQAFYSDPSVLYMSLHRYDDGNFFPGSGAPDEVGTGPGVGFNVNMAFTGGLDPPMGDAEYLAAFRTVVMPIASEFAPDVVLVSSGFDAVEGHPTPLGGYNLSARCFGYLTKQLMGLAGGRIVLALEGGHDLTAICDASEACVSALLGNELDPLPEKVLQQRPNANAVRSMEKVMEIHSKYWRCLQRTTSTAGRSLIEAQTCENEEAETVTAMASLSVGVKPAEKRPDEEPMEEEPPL

recombinant HDAC5 = recombinant HDAC5 (Homo sapiens, UniProt Q9UQL6); experiment: Recombinant HDAC activity assay; assay type: biochemical; settings: 2 h, read-out: % HDAC activity, Class IIa HDACs, 5
Chain of recombinant HDAC5 (Q9UQL6 whole entry): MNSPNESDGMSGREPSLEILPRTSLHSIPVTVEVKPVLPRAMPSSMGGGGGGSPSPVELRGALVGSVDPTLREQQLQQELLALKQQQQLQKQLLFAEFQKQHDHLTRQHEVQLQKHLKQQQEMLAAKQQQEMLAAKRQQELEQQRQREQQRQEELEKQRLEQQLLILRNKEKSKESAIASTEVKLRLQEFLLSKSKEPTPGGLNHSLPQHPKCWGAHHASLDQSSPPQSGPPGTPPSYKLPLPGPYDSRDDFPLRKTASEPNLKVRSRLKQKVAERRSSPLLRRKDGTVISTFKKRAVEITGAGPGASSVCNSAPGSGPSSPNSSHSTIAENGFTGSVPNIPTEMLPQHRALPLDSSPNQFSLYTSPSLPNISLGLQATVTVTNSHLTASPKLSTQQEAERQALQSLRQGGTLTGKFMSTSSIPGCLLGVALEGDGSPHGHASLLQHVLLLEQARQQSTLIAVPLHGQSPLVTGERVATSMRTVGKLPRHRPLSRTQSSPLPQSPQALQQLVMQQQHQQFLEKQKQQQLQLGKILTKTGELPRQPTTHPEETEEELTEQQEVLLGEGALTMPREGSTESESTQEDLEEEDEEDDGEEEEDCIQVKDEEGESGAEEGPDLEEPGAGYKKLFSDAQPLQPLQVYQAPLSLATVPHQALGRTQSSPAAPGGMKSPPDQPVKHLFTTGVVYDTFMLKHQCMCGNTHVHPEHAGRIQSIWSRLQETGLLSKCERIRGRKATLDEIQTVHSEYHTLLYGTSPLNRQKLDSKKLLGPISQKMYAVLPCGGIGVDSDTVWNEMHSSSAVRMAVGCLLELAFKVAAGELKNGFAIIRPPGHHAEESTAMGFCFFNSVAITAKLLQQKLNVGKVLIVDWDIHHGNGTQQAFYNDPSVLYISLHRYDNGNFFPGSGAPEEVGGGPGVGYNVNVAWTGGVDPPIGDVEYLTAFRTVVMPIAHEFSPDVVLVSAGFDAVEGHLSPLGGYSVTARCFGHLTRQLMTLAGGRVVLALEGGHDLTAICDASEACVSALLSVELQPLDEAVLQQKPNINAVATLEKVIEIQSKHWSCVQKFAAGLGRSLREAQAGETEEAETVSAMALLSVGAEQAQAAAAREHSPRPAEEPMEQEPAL

recombinant HDAC7 = target: T2, recombinant HDAC7 (Homo sapiens, UniProt Q8WUI4); experiment: Recombinant HDAC activity assay; assay type: biochemical; settings: recombinant protein incubated with 50 µM compound, 2 hrs
T2 sequence (Q8WUI4 1-952): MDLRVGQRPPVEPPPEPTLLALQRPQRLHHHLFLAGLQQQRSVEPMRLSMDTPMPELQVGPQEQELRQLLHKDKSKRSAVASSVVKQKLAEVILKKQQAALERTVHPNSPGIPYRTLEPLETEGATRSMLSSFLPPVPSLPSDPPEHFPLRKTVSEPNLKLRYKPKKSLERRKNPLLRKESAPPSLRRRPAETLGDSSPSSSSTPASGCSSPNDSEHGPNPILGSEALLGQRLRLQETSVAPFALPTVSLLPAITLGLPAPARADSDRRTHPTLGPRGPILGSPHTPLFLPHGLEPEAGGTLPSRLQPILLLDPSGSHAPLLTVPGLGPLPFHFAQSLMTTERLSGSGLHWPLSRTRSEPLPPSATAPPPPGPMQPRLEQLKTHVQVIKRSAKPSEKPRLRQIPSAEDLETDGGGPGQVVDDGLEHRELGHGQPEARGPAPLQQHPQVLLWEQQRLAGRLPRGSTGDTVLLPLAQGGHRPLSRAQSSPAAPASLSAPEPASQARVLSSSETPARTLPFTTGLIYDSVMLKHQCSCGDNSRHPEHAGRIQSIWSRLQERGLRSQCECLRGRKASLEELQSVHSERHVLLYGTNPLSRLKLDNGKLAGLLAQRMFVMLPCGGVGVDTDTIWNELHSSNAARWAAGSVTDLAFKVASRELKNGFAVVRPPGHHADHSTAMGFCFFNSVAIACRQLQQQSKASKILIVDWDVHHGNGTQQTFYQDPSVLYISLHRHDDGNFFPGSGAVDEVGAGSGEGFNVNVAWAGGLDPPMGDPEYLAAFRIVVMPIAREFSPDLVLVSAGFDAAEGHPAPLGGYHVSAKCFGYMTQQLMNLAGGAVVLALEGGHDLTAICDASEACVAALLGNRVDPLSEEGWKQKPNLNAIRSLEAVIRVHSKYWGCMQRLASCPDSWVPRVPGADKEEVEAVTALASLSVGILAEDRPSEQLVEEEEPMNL

recombinant HDAC9 = recombinant HDAC9 (Homo sapiens, UniProt Q9UKV0); experiment: Recombinant HDAC activity assay; assay type: biochemical; settings: 2 h, read-out: % HDAC activity, Class IIa HDACs, 9
Chain of recombinant HDAC9 (Q9UKV0 whole entry): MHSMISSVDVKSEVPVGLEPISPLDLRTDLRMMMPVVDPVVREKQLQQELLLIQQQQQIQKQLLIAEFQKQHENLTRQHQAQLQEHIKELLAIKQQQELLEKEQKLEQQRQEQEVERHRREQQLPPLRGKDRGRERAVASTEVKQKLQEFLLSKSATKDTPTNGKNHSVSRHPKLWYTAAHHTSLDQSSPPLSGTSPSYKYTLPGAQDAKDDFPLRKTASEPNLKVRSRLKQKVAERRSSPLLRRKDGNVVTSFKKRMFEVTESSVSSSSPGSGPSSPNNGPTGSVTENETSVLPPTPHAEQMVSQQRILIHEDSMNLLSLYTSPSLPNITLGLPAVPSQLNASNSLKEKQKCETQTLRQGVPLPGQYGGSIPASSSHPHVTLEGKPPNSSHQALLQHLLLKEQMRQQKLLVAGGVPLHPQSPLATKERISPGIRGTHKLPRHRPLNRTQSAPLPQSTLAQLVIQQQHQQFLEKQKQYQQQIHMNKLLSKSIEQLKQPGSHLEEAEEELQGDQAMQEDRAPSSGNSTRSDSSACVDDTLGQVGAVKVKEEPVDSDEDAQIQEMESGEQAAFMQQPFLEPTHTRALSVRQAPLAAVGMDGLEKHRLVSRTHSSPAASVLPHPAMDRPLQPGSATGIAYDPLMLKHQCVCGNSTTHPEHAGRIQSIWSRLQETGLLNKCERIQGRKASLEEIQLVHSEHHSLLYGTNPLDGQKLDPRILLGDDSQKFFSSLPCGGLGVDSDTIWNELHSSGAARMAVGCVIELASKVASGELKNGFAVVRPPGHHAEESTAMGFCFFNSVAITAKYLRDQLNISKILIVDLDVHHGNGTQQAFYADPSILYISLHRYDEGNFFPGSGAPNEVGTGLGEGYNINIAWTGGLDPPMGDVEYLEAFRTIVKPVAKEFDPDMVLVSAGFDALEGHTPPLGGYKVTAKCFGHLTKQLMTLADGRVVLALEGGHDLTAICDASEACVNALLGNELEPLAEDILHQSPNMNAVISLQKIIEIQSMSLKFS

recombinant HDAC10 = target: T3, recombinant HDAC10 (Homo sapiens, UniProt Q969S8); experiment: Recombinant HDAC activity assay; assay type: biochemical; settings: 2 h, read-out: % HDAC activity, Class IIb HDACs, 10
T3 sequence (Q969S8 1-669): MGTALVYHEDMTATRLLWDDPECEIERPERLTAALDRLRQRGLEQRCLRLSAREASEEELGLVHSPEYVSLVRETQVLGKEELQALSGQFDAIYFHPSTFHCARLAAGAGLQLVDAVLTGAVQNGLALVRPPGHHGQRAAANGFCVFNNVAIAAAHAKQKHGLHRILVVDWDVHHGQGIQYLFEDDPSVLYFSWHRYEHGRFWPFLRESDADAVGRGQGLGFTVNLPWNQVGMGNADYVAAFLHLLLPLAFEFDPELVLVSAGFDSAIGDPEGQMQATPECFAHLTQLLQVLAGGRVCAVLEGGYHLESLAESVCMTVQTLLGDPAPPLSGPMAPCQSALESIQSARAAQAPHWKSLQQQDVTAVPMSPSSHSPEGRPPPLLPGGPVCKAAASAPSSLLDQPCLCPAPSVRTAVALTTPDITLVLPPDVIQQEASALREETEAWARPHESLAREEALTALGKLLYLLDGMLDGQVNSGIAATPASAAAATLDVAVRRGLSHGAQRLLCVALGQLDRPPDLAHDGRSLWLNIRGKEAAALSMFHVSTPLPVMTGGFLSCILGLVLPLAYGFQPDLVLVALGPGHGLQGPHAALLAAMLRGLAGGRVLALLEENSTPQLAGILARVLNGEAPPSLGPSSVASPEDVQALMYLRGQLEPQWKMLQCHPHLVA

[1] = test system: HDAC activity in bovine cardiac tissue; experiment: Natural product library screen with class-selective HDAC substrates; assay type: biochemical; settings: 2 hours treatment
Outline: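 The screen covered 131 natural compounds against bovine cardiac tissue lysate at 30 µg protein/well in PBS (pH 7.4 lysis buffer with Triton X-100 and NaCl). Test compound for 2 h, then separate class I, IIa or IIb fluorogenic acyl-lysine-AMC substrates for 2 h at 37 °C. Developer (Triton X-100, 3 µM TSA, 0.75 mg/ml trypsin) for 20 min; fluorescence read at 360/460 nm.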

H9c2 cells = experiment: Acetyl-H3K9/14 immunoblot of whole cell extract; assay type: cell-based, rat; settings: H9c2 myocytes, 50 µM, 2 hours
Outline: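 H9c2 cells were grown in DMEM with 10% FBS and treated at 90% confluence for 2 h with test compound or DMSO, with TSA as positive control. Washed in ice-cold PBS, lysed in PBS pH 7.4 with 0.5% Triton X-100 and 300 mM NaCl plus inhibitors, sonicated and clarified. SDS-PAGE, nitrocellulose, acetyl-H3K9/14 and total H3 antibodies, chemiluminescence; densitometry; ANOVA with Tukey.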

Class IIb HDAC = experiment: HDAC activity assay, class IIb substrate, bovine heart tissue lysate; assay type: biochemical; settings: 2 hours treatment
Outline: (§1)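 Bovine heart lysate prepared in PBS pH 7.4 with 0.5% Triton X-100, 300 mM NaCl and protease/phosphatase inhibitors, then clarified; 30 µg protein/well in PBS. Test compound at semi-log increasing concentrations for 2 h, then class-specific AMC-acyl-lysine substrate (1 mM DMSO stock) for 2 h at 37 °C.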

recombinant HDAC6 = target: T4, recombinant HDAC6 (Homo sapiens, UniProt Q9UBN7); experiment: Recombinant HDAC activity assay; assay type: biochemical; settings: 2 h, read-out: % HDAC activity, Class IIb HDACs, 6
T4 sequence (Q9UBN7 1-1215): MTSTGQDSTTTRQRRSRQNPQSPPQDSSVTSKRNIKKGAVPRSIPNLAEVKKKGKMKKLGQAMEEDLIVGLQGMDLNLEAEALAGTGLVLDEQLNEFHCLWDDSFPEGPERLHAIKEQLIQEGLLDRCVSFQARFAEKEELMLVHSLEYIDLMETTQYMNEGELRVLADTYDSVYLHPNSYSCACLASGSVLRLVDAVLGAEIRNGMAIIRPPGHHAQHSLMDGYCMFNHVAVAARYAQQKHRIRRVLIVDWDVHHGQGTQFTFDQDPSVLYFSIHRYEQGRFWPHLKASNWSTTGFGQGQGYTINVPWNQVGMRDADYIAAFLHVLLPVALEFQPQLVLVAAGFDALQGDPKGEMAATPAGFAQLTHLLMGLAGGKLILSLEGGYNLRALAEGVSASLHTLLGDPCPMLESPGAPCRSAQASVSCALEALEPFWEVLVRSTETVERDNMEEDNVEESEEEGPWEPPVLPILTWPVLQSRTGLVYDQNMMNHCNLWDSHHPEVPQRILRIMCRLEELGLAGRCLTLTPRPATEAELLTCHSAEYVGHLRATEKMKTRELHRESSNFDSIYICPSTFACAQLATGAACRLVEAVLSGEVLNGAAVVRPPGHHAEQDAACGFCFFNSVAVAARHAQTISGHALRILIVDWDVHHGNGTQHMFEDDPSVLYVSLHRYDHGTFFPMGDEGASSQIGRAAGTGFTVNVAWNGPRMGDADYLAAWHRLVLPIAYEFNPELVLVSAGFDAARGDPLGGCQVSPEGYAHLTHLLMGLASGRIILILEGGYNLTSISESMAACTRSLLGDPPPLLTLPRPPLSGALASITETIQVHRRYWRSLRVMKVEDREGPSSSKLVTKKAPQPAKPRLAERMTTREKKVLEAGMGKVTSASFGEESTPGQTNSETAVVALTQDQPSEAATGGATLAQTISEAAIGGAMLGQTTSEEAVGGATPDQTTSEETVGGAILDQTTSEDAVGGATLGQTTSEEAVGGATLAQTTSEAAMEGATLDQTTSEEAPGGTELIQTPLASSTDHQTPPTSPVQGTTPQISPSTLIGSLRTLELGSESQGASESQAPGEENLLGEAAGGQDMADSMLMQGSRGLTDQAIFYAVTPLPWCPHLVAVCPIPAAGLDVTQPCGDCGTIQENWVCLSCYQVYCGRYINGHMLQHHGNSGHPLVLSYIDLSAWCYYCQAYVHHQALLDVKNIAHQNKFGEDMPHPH

Class I HDAC = experiment: HDAC activity assay, class I substrate, bovine heart tissue lysate; assay type: biochemical; settings: 2 hours treatment
Outline: as §1

recombinant HDAC2 = recombinant HDAC2 (Homo sapiens, UniProt Q92769); experiment: Recombinant HDAC activity assay; assay type: biochemical
Chain of recombinant HDAC2 (Q92769 whole entry): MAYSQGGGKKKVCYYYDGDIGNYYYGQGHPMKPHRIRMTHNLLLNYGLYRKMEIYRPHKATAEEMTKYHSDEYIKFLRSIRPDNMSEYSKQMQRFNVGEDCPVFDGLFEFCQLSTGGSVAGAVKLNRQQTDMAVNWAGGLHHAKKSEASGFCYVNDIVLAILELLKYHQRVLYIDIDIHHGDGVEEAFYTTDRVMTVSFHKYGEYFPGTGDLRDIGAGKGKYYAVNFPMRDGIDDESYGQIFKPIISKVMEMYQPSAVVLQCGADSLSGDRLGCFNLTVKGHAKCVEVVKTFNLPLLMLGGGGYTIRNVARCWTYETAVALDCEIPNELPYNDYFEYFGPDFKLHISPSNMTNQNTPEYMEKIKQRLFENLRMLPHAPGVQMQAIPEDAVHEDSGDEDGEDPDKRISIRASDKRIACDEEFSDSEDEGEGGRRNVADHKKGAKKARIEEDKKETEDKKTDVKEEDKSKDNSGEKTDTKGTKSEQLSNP

[2] = recombinant protein incubated with 50 µM compound, 2 hrs

Chain of recombinant HDAC1 (Q13547 whole entry): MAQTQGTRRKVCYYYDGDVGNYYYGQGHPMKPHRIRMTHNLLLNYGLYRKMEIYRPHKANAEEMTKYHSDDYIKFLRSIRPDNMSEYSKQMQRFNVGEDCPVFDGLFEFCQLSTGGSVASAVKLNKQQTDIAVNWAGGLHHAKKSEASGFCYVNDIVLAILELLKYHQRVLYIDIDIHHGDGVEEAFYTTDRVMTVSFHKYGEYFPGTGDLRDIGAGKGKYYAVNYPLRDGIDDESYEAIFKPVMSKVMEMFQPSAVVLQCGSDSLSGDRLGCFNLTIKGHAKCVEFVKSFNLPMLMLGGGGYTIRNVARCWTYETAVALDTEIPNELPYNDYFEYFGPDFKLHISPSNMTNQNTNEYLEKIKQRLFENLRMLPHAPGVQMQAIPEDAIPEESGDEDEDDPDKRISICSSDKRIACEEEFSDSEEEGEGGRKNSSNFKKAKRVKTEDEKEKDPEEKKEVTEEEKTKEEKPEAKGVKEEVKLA

SMILES	remaining activity at 50 µM (recombinant HDAC1) [%]	remaining activity at 50 µM (recombinant HDAC3) [%]	remaining activity at 50 µM (recombinant HDAC8) [%]	remaining activity at 50 µM (recombinant HDAC4) [%]	remaining activity at 50 µM (recombinant HDAC5) [%]	% HDAC activity, Class IIa HDACs, 7 (recombinant HDAC7)	remaining activity at 50 µM (recombinant HDAC9) [%]	remaining activity at 50 µM (recombinant HDAC10) [%]	catalytic HDAC activity across class I, IIa and IIb substrates, effect in words [1]	acetylation of histone 3 on lysine 9/14 (Ac-H3 K9/14) via immunoblot (H9c2 cells)	class IIb HDAC activity, effect in words (Class IIb HDAC)	remaining activity at 50 µM (recombinant HDAC6) [%]	class I HDAC activity, effect in words (Class I HDAC)	% HDAC activity, Class I HDACs, 1 (recombinant HDAC1; [2]) [%]	% HDAC activity, Class I HDACs, 2 (recombinant HDAC2; [2]) [%]	% HDAC activity, Class I HDACs, 3 (recombinant HDAC3; [2]) [%]	% HDAC activity, Class I HDACs, 8 (recombinant HDAC8; [2]) [%]	remaining activity at 50 µM (recombinant HDAC2; 2 h, read-out: % HDAC activity, Class I HDACs, 2) [%]
O=c1c(O)c(-c2ccc(O)c(O)c2)oc2cc(O)cc(O)c12 [Quercetin dihydrate]	72.7	63.6	64	89.8	78.2	-	70.8	68	dose-dependent pan-HDAC inhibition	increased								
Oc1cc2c(cc1O)[C@@H]1c3ccc(O)c(O)c3OC[C@]1(O)C2 [Hematoxylin]						-					targeted class IIb HDACs for inhibition	81.8						
COc1cc2c(cc1OC)-c1cc3ccc(OC)c(OC)c3c[n+]1CC2 [Palmatine]						-							only inhibit class I HDAC activity	44.8	17.5	47.1	40.9	
Cc1cc2c(C(C)C)c(O)c(O)c(C=O)c2c(O)c1-c1c(C)cc2c(C(C)C)c(O)c(O)c(C=O)c2c1O [Gossypol]	42.6	42.1	40.7		51.5	-	44.5	42.6	dose-dependent pan-HDAC inhibition	increased								15.1
